MEKK2mut PB1 HTS: signal of MEK5 binding to mutant human MEKK2 PB1 domain | bead flow cytometry, Alexa488-MEK5 binding to MEKK2 mutant | percent response, % at 10 µM | 290,000 compounds, 0.35% hits; in the data active = percent response above about 24%, passing the limit was not always enough
Arrestin-AP2 inh: blocks beta-arrestin peptide binding to AP2 adaptin; FITC-arrestin peptide / GST-AP2 beads, flow cytometry; AP2 beta2 appendage carries R879A mutation; inhibition, % at 10 µM; 340,000 compounds, 0.31% hits; AID 504490;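 active = inhibition above a set limit, near 3 SD of compounds lacking own fluorescence, cut at about 54% in these data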;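 also: plate controls were DMSO wells for no effect and 5 µM unlabelled arrestin peptide for full effect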
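system = GST-tagged AP2 beta2-adaptin appendage (R879A) on 4 µm glutathione beads | reagent = FITC-labelled arrestin peptide probe, 50 nM final | schedule = compound with beads 12 min RT, then probe 1 h RT | signal = HyperCyt-sampled flow cytometry, FL1 channel, ex 488/em 535 nm | read-out = percent response from loss of bead-bound FITC fluorescence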
MEKK2 WT-MEK5: raises or lowers MEK5 binding to wildtype human MEKK2 PB1 domain. Q9Y2U5. bead flow cytometry, Alexa488-MEK5 binding to MEKK2 WT; actives lie on both sides. binding response (% of control), % at 10 µM. 290,000 compounds, 1.1% hits; in the data active = binding response below about 67% or above about 130%
MEKK3 PB1 HTS: MEKK3-MEK5 PB1 interaction, increase or decrease; Q99759; bead-based flow cytometry, Alexa488-MEK5 binding to MEKK3; actives lie on both sides; 0 = blocked by unlabeled MEK5, 100 = vehicle; binding response (% of control), % at 10 µM; 290,000 compounds, 1.4% hits; AID 1529;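 active = binding response more than 3 SD above or below the average of its plate-row segment, actives on both sides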;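 also: Alexa488 bead fluorescence after subtracting the streptavidin-only scavenger bead signal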
Target sequence (Q99759 whole entry, looked up): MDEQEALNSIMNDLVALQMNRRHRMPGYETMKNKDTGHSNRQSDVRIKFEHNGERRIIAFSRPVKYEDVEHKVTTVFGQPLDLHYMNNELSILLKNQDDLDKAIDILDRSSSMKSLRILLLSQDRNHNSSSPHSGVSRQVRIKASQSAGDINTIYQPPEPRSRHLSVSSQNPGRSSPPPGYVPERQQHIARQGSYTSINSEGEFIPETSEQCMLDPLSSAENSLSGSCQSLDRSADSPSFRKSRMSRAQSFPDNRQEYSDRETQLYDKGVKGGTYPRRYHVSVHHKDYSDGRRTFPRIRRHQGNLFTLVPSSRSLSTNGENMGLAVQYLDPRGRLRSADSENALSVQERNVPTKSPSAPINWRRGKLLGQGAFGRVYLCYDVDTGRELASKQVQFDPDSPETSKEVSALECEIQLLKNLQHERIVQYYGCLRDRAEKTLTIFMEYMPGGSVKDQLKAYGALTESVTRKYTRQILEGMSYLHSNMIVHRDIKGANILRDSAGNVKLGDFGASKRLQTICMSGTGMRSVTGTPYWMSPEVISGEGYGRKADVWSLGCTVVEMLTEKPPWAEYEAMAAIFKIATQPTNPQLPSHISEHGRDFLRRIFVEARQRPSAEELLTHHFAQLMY
MEKK2wt confirm: raises or lowers MEK5 binding to wildtype human MEKK2, retest | shares compounds with MEKK3 PB1 HTS | bead flow cytometry, Alexa488-MEK5 binding to MEKK2 WT; actives lie on both sides | binding response (% of control), % at 10 µM | 5,900 compounds, 2.4% hits | AID 1892; in the data active = binding response below about 16% or above about 210%; inactive = in between
MEKK2mut confirm: signal of MEK5 binding to mutant human MEKK2, retest | shares compounds with MEKK3 PB1 HTS | bead flow cytometry, Alexa488-MEK5 binding to MEKK2 mutant | percent response, % at 10 µM | 5,900 compounds, 2% hits | AID 1893; in the data active = percent response mostly above about 71%, no sharp cut-off; inactive = mostly below about 38%;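 also: higher means compound restores mutant binding toward wildtype level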
MEKK3-MEK5 inh: confirmation of inhibitors of MEK5 binding to human MEKK3; 5,900 compounds, 1.8% hits; bead flow cytometry, Alexa488-MEK5 binding to MEKK3; hits give low values; binding response (% of control), % at 10 µM; AID 1894; shares compounds with MEKK3 PB1 HTS;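 active = binding response below 72% of control, or above a set upper limit, though filed actives all read lower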;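 also: 100% = DMSO only wells and 0% = binding blocked by excess unlabeled MEK5; lower values mean stronger disruption of MEK5 binding to MEKK3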
Active calls of the source: *; [ ] = another dose, or the depositor's remark. Only some compounds are listed: those with a hit (about 2.3% of all), similar ones and a draw of the others.

Results for C#CCOCCOCCOCCNc1nc(N2CCN(C(=O)[C@H]([C@@H](C)CC)n3cc([C@@H](N)CC(C)C)nn3)CC2)nc(N2CCN(C(=O)[C@H](Cc3ccc(O)cc3)n3cc([C@@H](N)CC(C)C)nn3)CC2)n1 ?
MEKK2mut PB1 HTS: 35.0; MEKK2 WT-MEK5: 150.0*; MEKK3 PB1 HTS: 112.0; MEKK2wt confirm: 150.0; MEKK2mut confirm: 30.0; MEKK3-MEK5 inh: 108.0

What do the screens show for `CN1/C(=C\C(=O)c2cccnc2)C(C)(C)c2ccccc21`?
MEKK2mut PB1 HTS: 0.0; Arrestin-AP2 inh: 16.5; MEKK2 WT-MEK5: 105.0; MEKK3 PB1 HTS: 147.0*; MEKK2wt confirm: 85.0; MEKK2mut confirm: -9.0; MEKK3-MEK5 inh: 76.0

What do the screens show for `COc1cc(C(CCN2CCCC2)c2c(OC)cc(OC)c3ccc(=O)oc23)cc(OC)c1OC` (stereo not given)?
MEKK2mut PB1 HTS: 5.0; Arrestin-AP2 inh: 23.2; MEKK2 WT-MEK5: 98.0; MEKK3 PB1 HTS: 94.0

What do the screens show for `C#CCOCCOCCOCCNc1nc(N2CCN(C(=O)[C@H]([C@@H](C)CC)n3cc([C@@H](N)Cc4ccc(O)cc4)nn3)CC2)nc(N2CCN(C(=O)[C@H](CCCCN)n3cc([C@@H](N)C(C)CC)nn3)CC2)n1` (stereo not given in full)?
MEKK2mut PB1 HTS: 48.0; Arrestin-AP2 inh: -1.9; MEKK2 WT-MEK5: 176.0*; MEKK3 PB1 HTS: 117.0; MEKK2wt confirm: 137.0; MEKK2mut confirm: 17.0; MEKK3-MEK5 inh: 103.0

What do the screens show for `COc1ccc(C2CC(c3cccs3)=NN2S(C)(=O)=O)cc1` (stereo not given)?
MEKK2mut PB1 HTS: 7.0; Arrestin-AP2 inh: -6.4; MEKK2 WT-MEK5: 87.0; MEKK3 PB1 HTS: 100.0

Results for O=C(NNC(=O)c1ccc2nonc2c1)Nc1ccc(Cl)cc1 ?
MEKK2mut PB1 HTS: 2.0; Arrestin-AP2 inh: 2.6; MEKK2 WT-MEK5: 101.0; MEKK3 PB1 HTS: 103.0

What do the screens show for `CCCNC(=O)Cc1c(C)oc2ccccc12`?
MEKK2mut PB1 HTS: 32.0; Arrestin-AP2 inh: 30.9; MEKK2 WT-MEK5: 119.0; MEKK3 PB1 HTS: 130.0*; MEKK2wt confirm: 99.0; MEKK2mut confirm: -5.0; MEKK3-MEK5 inh: 99.0

Results for CCOC(=O)c1c(C2CC2)csc1NC(=O)COC(=O)CCS(=O)(=O)c1ccc(C)cc1 ?
MEKK2mut PB1 HTS: -15.0; Arrestin-AP2 inh: -9.9; MEKK2 WT-MEK5: 103.0; MEKK3 PB1 HTS: 104.0

How did CCN(CC)c1ccc(/C=N/NS(=O)(=O)c2ccc(CNC(C)=O)cc2)cc1 do in these assays?
MEKK2mut PB1 HTS: 0.0; Arrestin-AP2 inh: 0.2; MEKK2 WT-MEK5: 109.0; MEKK3 PB1 HTS: 145.0*; MEKK2wt confirm: 98.0; MEKK2mut confirm: -4.0; MEKK3-MEK5 inh: 100.0

What do the screens show for `CCOC(=O)C1=C(COC(=O)c2ccc(Cl)nc2)NC(=O)NC1C` (stereo not given)?
Arrestin-AP2 inh: -2.3

What do the screens show for `CCc1ccc(OCCNc2cc(N3CCNC(C)C3)ccc2[N+](=O)[O-])cc1` (stereo not given)?
Arrestin-AP2 inh: -0.7

How did CN(C)c1ccc(/C=C(/NC(=O)c2ccccc2Cl)C(=O)NCCN2CCOCC2)cc1 do in these assays?
MEKK2mut PB1 HTS: -3.0; Arrestin-AP2 inh: -1.8; MEKK2 WT-MEK5: 96.0; MEKK3 PB1 HTS: 98.0

How did CCCCNCC(=O)Nc1sc(C)c(C)c1C(=O)OCC do in these assays?
MEKK2mut PB1 HTS: -2.0; Arrestin-AP2 inh: 2.5; MEKK2 WT-MEK5: 102.0; MEKK3 PB1 HTS: 79.0*[inhibitor]; MEKK2wt confirm: 108.0; MEKK2mut confirm: 8.0; MEKK3-MEK5 inh: 108.0

Results for O=C(Nc1ccc(S(=O)(=O)N2CCCCC2)cc1)c1ccc(CN2CCOCC2)cc1 ?
MEKK2mut PB1 HTS: 5.0; Arrestin-AP2 inh: -5.9; MEKK2 WT-MEK5: 89.0; MEKK3 PB1 HTS: 74.0*[inhibitor]; MEKK2wt confirm: 104.0; MEKK2mut confirm: 2.0; MEKK3-MEK5 inh: 107.0

What do the screens show for `O=[N+]([O-])c1ccc(COc2ccccc2CN2CCCCC2)cc1`?
Arrestin-AP2 inh: 7.6

What do the screens show for `COc1ccc(-c2nsc3c(N4CCN(S(=O)(=O)c5ccccc5F)CC4)ncnc23)cc1`?
MEKK2mut PB1 HTS: -14.0; Arrestin-AP2 inh: 9.6; MEKK2 WT-MEK5: 80.0; MEKK3 PB1 HTS: 71.0*[inhibitor]; MEKK2wt confirm: 101.0; MEKK2mut confirm: -5.0; MEKK3-MEK5 inh: 100.0
